From ChEMBL document CHEMBL1123648, “Synthesis, chemical reactivity, and antileukemic activity of 5-substituted 6,7-bis(hydroxymethyl)pyrrolo[1,2-c]thiazole biscarbamates and the corresponding sulfoxides and sulfones” (1987)

Legend:
P388 [1] = experiment: Log cell population relative to cell population at the beginning of treatment compared to control group B at a dose of 6.25 mg/kg; assay type: functional, Mus musculus
[2] = Antileukemic activity against Murine P388 lymphocytic leukemia, body weight difference of the test animals compared to control group B animals at a dose of 12.5 mg/kg; assay type: functional, Mus musculus; set-up: unit not given here
Procedure, shortened: (§1)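 CD2F1 mice implanted intraperitoneally with ascitic fluid carrying ca. 1×10^6 P388 cells, under the NCI protocol. Dosing was intraperitoneal, starting 24 h after inoculation, then every 24 h for five doses in total. The body weight difference of treated mice is taken against untreated controls. Toxicity day survivors are the mice alive at day five out of those tested.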

[3] = Percent increase in life span of test animals compared to untreated tumor-bearing control group B animals at a dose of 6.25 mg/kg; assay type: functional; conditions: Mus musculus
[4] = Antileukemic activity against Murine P388 lymphocytic leukemia, body weight difference of the test animals compared to control group B animals at a dose of 6.25 mg/kg; assay type: functional, Mus musculus; procedure, shortened: as §1
[5] = Antileukemic activity against Murine P388 lymphocytic leukemia and toxicity day survivors expressed as number of animals that survived to day five/ number of test animals under control group B at a dose of 6.5 mg/kg; 6 survived out of 6; assay type: functional, Mus musculus
[6] = Toxicity day survivors expressed as number of animals that survived to day five/ number of test animals under control group B at a dose of 25 mg/kg; 6 survived out of 6; assay type: functional, Mus musculus
[7] = Antileukemic activity against Murine P388 lymphocytic leukemia, body weight difference of the test animals compared to control group B animals at a dose of 50 mg/kg; assay type: functional, Mus musculus; set-up: unit not given here; procedure, shortened: as §1
[8] = Toxicity day survivors expressed as number of animals that survived to day five/ number of test animals under control group B at a dose of 12.5 mg/kg; assay type: functional, Mus musculus
[9] = Percent increase in life span of test animals compared to untreated tumor-bearing control group B animals at a dose of 50 mg/kg; assay type: functional; conditions: Mus musculus
[10] = Toxicity day survivors expressed as number of animals that survived to day five/ number of test animals under control group B at a dose of 100 mg/kg; 6 survived out of 6; assay type: functional, Mus musculus
[11] = Antileukemic activity against Murine P388 lymphocytic leukemia, body weight difference of the test animals compared to control group B animals at a dose of 25 mg/kg; assay type: functional, Mus musculus; set-up: unit not given here; procedure, shortened: as §1
[12] = Toxicity day survivors expressed as number of animals that survived to day five/ number of test animals under control group B at a dose of 50 mg/kg; 6 survived out of 6; assay type: functional, Mus musculus
[13] = Percent increase in life span of test animals compared to untreated tumor-bearing control group B animals at a dose of 12.5 mg/kg; assay type: functional; conditions: Mus musculus
[14] = Antileukemic activity against Murine P388 lymphocytic leukemia, body weight difference of the test animals compared to control group B animals at a dose of 100 mg/kg; assay type: functional, Mus musculus; set-up: unit not given here; procedure, shortened: as §1
[15] = Toxicity day survivors expressed as number of animals that survived to day five/ number of test animals under control group B at a dose of 25 mg/kg; 5 survived out of 6; assay type: functional, Mus musculus
[16] = Toxicity day survivors expressed as number of animals that survived to day five/ number of test animals under control group B at a dose of 100 mg/kg; 1 survived out of 6; assay type: functional, Mus musculus
P388 [17] = experiment: Log cell population relative to cell population at the beginning of treatment compared to control group Bat a dose of 50 mg/kg; assay type: functional, Mus musculus
[18] = Toxicity day survivors expressed as number of animals that survived to day five/ number of test animals under control group B at a dose of 12.5 mg/kg; […] out of 6; assay type: functional, Mus musculus
P388 [19] = experiment: Log cell population relative to cell population at the beginning of treatment compared to control group B at a dose of 12.5 mg/kg; assay type: functional, Mus musculus
P388 [20] = experiment: Log cell population relative to cell population at the beginning of treatment compared to control group B at a dose of 25 mg/kg; assay type: functional, Mus musculus
[21] = Percent increase in life span of test animals compared to untreated tumor-bearing control group B animals at a dose of 25 mg/kg; assay type: functional; conditions: Mus musculus
[22] = Toxicity day survivors expressed as number of animals that survived to day five/ number of test animals under control group B at a dose of 50 mg/kg; 5 survived out of 6; assay type: functional, Mus musculus
P388 [23] = experiment: Log cell population relative to cell population at the beginning of treatment compared to control group C at a dose of 50 mg/kg; assay type: functional, Mus musculus
[24] = Percent increase in life span of test animals compared to untreated tumor-bearing control group C animals at a dose of 25 mg/kg; assay type: functional; conditions: Mus musculus
[25] = Antileukemic activity against Murine P388 lymphocytic leukemia, body weight difference of the test animals compared to control group C animals at a dose of 100 mg/kg; assay type: functional, Mus musculus; set-up: unit not given here; procedure, shortened: as §1
[26] = Antileukemic activity against Murine P388 lymphocytic leukemia, body weight difference of the test animals compared to control group C animals at a dose of 25 mg/kg; assay type: functional, Mus musculus; procedure, shortened: as §1
[27] = Antileukemic activity against Murine P388 lymphocytic leukemia, body weight difference of the test animals compared to control group C animals at a dose of 200 mg/kg; assay type: functional, Mus musculus; procedure, shortened: as §1
[28] = Toxicity day survivors expressed as number of animals that survived to day five/ number of test animals under control group C at a dose of 100 mg/kg; 6 survived out of 6; assay type: functional, Mus musculus
[29] = Antileukemic activity against Murine P388 lymphocytic leukemia, body weight difference of the test animals compared to control group C animals at a dose of 50 mg/kg; assay type: functional, Mus musculus; set-up: unit not given here; procedure, shortened: as §1
[30] = Toxicity day survivors expressed as number of animals that survived to day five/ number of test animals under control group C at a dose of 200 mg/kg; 6 survived out of 6; assay type: functional, Mus musculus
P388 [31] = experiment: Log cell population relative to cell population at the beginning of treatment compared to control group C at a dose of 25 mg/kg; assay type: functional, Mus musculus
[32] = Toxicity day survivors expressed as number of animals that survived to day five/ number of test animals under control group C at a dose of 25 mg/kg; 6 survived out of 6; assay type: functional, Mus musculus
[33] = Toxicity day survivors expressed as number of animals that survived to day five/ number of test animals under control group C at a dose of 50 mg/kg; 6 survived out of 6; assay type: functional, Mus musculus
[34] = Percent increase in life span of test animals compared to untreated tumor-bearing control group C animals at a dose of 50 mg/kg; assay type: functional; conditions: Mus musculus
[35] = Antileukemic activity against Murine P388 lymphocytic leukemia, body weight difference of the test animals compared to control group A animals at a dose of 50 mg/kg; assay type: functional, Mus musculus; set-up: unit not given here; procedure, shortened: as §1
[36] = Toxicity day survivors expressed as number of animals that survived to day five/ number of test animals under control group A at a dose of 200 mg/kg; 6 survived out of 6; assay type: functional, Mus musculus
[37] = Toxicity day survivors expressed as number of animals that survived to day five/ number of test animals under control group A at a dose of 100 mg/kg; 6 survived out of 6; assay type: functional, Mus musculus
[38] = Toxicity day survivors expressed as number of animals that survived to day five/ number of test animals under control group A at a dose of 50 mg/kg; 6 survived out of 6; assay type: functional, Mus musculus
[39] = Percent increase in life span of test animals compared to untreated tumor-bearing control group A animals at a dose of 200 mg/kg; assay type: functional; conditions: Mus musculus
[40] = Antileukemic activity against Murine P388 lymphocytic leukemia, body weight difference of the test animals compared to control group A animals at a dose of 400 mg/kg; assay type: functional, Mus musculus; procedure, shortened: as §1
[41] = Antileukemic activity against Murine P388 lymphocytic leukemia, body weight difference of the test animals compared to control group A animals at a dose of 100 mg/kg; assay type: functional, Mus musculus; set-up: unit not given here; procedure, shortened: as §1
[42] = Toxicity day survivors expressed as number of animals that survived to day five/ number of test animals under control group A at a dose of 400 mg/kg; 3 survived out of 6; assay type: functional, Mus musculus
[43] = Toxicity day survivors expressed as number of animals that survived to day five/ number of test animals under control group A at a dose of 25 mg/kg; 6 survived out of 6; assay type: functional, Mus musculus
[44] = Antileukemic activity against Murine P388 lymphocytic leukemia, body weight difference of the test animals compared to control group A animals at a dose of 200 mg/kg; assay type: functional, Mus musculus; procedure, shortened: as §1
[45] = Antileukemic activity against Murine P388 lymphocytic leukemia, body weight difference of the test animals compared to control group A animals at a dose of 25 mg/kg; assay type: functional, Mus musculus; set-up: unit not given here; procedure, shortened: as §1

CC(C)NC(=O)OCc1c(COC(=O)NC(C)C)c(-c2ccc(Cl)c(Cl)c2)n2c1CS(=O)(=O)C2 showed a KE (P388 [1]) of -1.47, a BWD [2] of 1.3 and an ILS at 6.25 mg/kg [3] of 1%. The BWD [4] was -0.6, the TDS [5] was 6 and the TDS [6] was 6. It also gave a BWD [7] of -0.8, a TDS [8] of 6 and an ILS at 50 mg/kg [9] of -14%. The TDS [10] was 6, the BWD [11] was 0.4 and the TDS [12] was 6. It also gave an ILS at 12.5 mg/kg [13] of -13% and a BWD [14] of -2.3.

Compound CC(C)NC(=O)OCc1cn2c(c1COC(=O)NC(C)C)CCC2 has a TDS [15] of 5, a TDS [16] of 1 and a KE (P388 [17]) of -0.69. The BWD [2] was -0.9, the TDS [18] was 5 and the BWD [7] was -4.4. For the same compound, the KE (P388 [19]) was -1.23, the KE (P388 [20]) was -0.46 and the ILS at 50 mg/kg [9] was 26%. The ILS at 25 mg/kg [21] was 28%, the BWD [11] was -4.5 and the ILS at 12.5 mg/kg [13] was 20%. It also gave a TDS [22] of 5 and a BWD [14] of -3.6.

For CNC(=O)OCc1c(COC(=O)NC)c2n(c1C)CSC2, the KE (P388 [23]) was 0, the ILS at 25 mg/kg [24] was 26% and the BWD [25] was -2.2. The BWD [26] was -1, the BWD [27] was -1.9 and the TDS [28] was 6. It also gave a BWD [29] of -1.7, a TDS [30] of 6 and a KE (P388 [31]) of -0.03. It also gave a TDS [32] of 6, a TDS [33] of 6 and an ILS at 50 mg/kg [34] of 32%.

Compound CC(C)NC(=O)OCc1c(COC(=O)NC(C)C)c(-c2ccc(Cl)c(Cl)c2)n2c1C[S+]([O-])C2 (stereo unspecified) has a BWD [35] of -1.9, a TDS [36] of 6 and a TDS [37] of 6. It also gave a TDS [38] of 6, an ILS at 200 mg/kg [39] of -11% and a BWD [40] of -3.4. For the same compound, the BWD [41] was -2.9, the TDS [42] was 3 and the TDS [43] was 6. It also gave a BWD [44] of -3.1 and a BWD [45] of -0.9.
